In brackets after ≈: the same amount, converted by molar mass.
Key:
HIV [1] = settings: cited from earlier work
HIV [2] = settings: cited from earlier work; remark: listed apart in the source
mock-infected MT-2 cells = experiment: Compound toxicity by XTT in mock-infected MT-2 cells; format: cell-based; settings: Homo sapiens, MT2, read-out: IC50 (concentration that inhibits mock-infected cell growth by 50%)
HIV-1NL4-3 = HIV-1NL4-3 replication inhibition assay in MT-4 lymphocytes; format: cell-based; settings: HIV-1NL4-3 infected MT-4 lymphocytes
Procedure, shortened: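 MT-4 cells infected with HIV-1 NL4-3 or NL4-3 variants at MOI 0.01. Culture supernatants collected on day 4 post-infection. Viral replication read out by p24 antigen capture ELISA.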

Question: With `C=C(C)C1CCC2(C(=O)O)CCC3(C)C(CCC4C5(C)CCC(OC(=O)C(C)(C)CC(=O)O)C(C)(C)C5CCC43C)C12` (centres unmarked) [3-O-(2′,2′-dimethylsuccinyl) BA] as the molecule, how does the EC50 (HIV [1]) read?
Answer: 2.7 µM

Question: For `CC1(C)C=C2[C@H]3CC[C@@H]4[C@@]5(C)CCC(=O)C(C)(C)[C@@H]5CC[C@@]4(C)[C@]3(C)CC[C@@]2(C(=O)O)CC1` [Compound 3, moronic acid], which “EC50 (anti-HIV activity)” value (HIV [2]) is on record?
Answer: 0.1 mg/L (≈ 0.22 µM)

Question: With `C=C(C)[C@@H]1CC[C@]2(C(=O)O)CC[C@]3(C)[C@H](CC[C@@H]4[C@@]5(C)CC[C@H](OC(=O)C[C@H](C)C(=O)O)C(C)(C)[C@@H]5CC[C@]43C)[C@@H]12` [Compound 10, 3β-O-(3′S-Methylsuccinyl)-betulinic acid] as the molecule, how does the IC50 (mock-infected MT-2 cells) read?
Answer: 32.8 µM

Question: With `C=C(C)[C@@H]1CC[C@]2(C(=O)O)CC[C@]3(C)[C@H](CC[C@@H]4[C@@]5(C)CC[C@H](OC(=O)C[C@](C)(CC)C(=O)O)C(C)(C)[C@@H]5CC[C@]43C)[C@@H]12` [Compound 12a, 3β-O-(3′S-Ethylmethylsuccinyl)-betulinic acid] as the molecule, how does the antiviral activity (HIV-1NL4-3) read?
Answer: active

Question: For `C=C(C)[C@@H]1CC[C@]2(C(=O)O)CC[C@]3(C)[C@H](CC[C@@H]4[C@@]5(C)CC[C@H](OC(=O)C[C@@](C)(CC)C(=O)O)C(C)(C)[C@@H]5CC[C@]43C)[C@@H]12` [Compound 12b, 3β-O-(3′R-Ethylmethylsuccinyl)-betulinic acid], which antiviral activity (HIV-1NL4-3) is on record?
Answer: no antiviral activity
